# Experimental data from PMC8244166 (Neuron, 2020).
# pEC50: −log10 of the molar value. Values joined by “and” are separate entries in the source; they are usually repeats but may differ in a detail not shown here. Equal entries are not always repeated.
# What was measured:
# [1] = tested on: GNE551-evoked nocifensive behavior; experiment: Inhibition of GNE551-evoked nocifensive behavior, PK/PD; type: in vivo, rat
# [2] = tested on: AITC-evoked nocifensive behavior; experiment: Inhibition of AITC-evoked nocifensive behavior, PK/PD; type: in vivo, rat; conditions: 30 mg/kg dosing
# [3] = Rat pharmacokinetics after oral gavage; type: in vivo
# [4] = tested on: rat dorsal root ganglion neurons; experiment: Ca2+ influx in dorsal root ganglion neurons; type: cell-based; conditions: WT versus TRPA1 KO rats
# [5] = tested on: rat hind paw nocifensive behavior; experiment: Nocifensive behavior after intraplantar agonist injection; type: in vivo
# Outline: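 Male Sprague-Dawley rats aged 8 weeks or older are used; KO versus WT littermates from heterozygote crosses include both sexes. Under light restraint, a unilateral intraplantar injection of 25 μL is given with a 30-gauge needle: reference electrophile 0.1% or test agonist 10 mM. Rats are video-recorded 15 min (reference) or 30 min (test agonist) during the light phase. Licking, flicking and guarding time is scored blind offline, and groups are compared by two-tailed t-test.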
# [6] = tested on: TRPA1 Gln940 to Asn, Val or Ala; experiment: Ca2+ assay, point mutants; type: cell-based, human
# Outline: (§1)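 HEK293-F cells are transiently transfected with the TRPA1 construct one day before imaging. Cells are loaded with a calcium-sensitive dye for 1 h at 37 °C. Compound is added and fluorescence (Ca2+ RFU) is recorded on a kinetic fluorescence imager. EC50 comes from nonlinear regression constrained to EC50 > 0, Bottom = 0 and Hill slope between 1 and 3.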
# TRPA1 Phe909Ala = experiment: Ca2+ assay, point mutant; type: cell-based, human
# Outline: as §1
# [7] = tested on: Gln940Val mutant human channel; experiment: Ca2+ assay, point mutant; type: cell-based
# Outline: as §1
# Gln940Val TRPA1 = experiment: Whole-cell patch clamp, point mutant; type: cell-based, human; conditions: GNE551 1.5 μM, AITC positive control, n = 4
# Outline: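 HEK293-F cells are recorded whole-cell one day after transient transfection. From a 0 mV holding potential, the protocol is 10 msec at −80 mV, a 200 msec ramp to +80 mV, then 10 msec at +80 mV, applied once per second. Nominally Ca2+-free solutions are used: bath NaCl/HEPES with 0.1 mM EGTA, pH 7.4; pipette CsF with 10 mM EGTA, pH 7.2. Compounds are delivered by fast solution exchange.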
# TRPA1 Glu864Trp mutant = experiment: Ca2+ assay, point mutant; type: cell-based, human; conditions: high background Ca2+ signals
# Outline: as §1
# [8] = tested on: TRPA1 Ser887 to Trp or Met; experiment: Ca2+ assay, point mutants; type: cell-based, human
# Outline: as §1
# [9] = Glutathione reactivity assay; type: physicochemical; conditions: 10 μM compound, 1 mM glutathione, pH7.4, 37°C, 30 minutes
# Outline: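 The test compound (10 μM) is incubated with or without 1 mM glutathione in 50 mM potassium phosphate, pH7.4, at 37°C for 30 minutes, and the reaction is stopped on ice. Samples run by UHPLC-MS on a C18 column at 40 °C and 0.4 mL/min, with a 0.1% formic acid water/acetonitrile gradient of 5–50% B over 15 minutes, then a 95% B wash.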
# human TRPV1 = experiment: Ion channel selectivity test; type: cell-based; conditions: 20 μM
# [10] = tested on: human potassium channel hERG1; experiment: Ion channel selectivity test; type: cell-based; conditions: 10 μM
# TRPA1 from rat = experiment: Ca2+ assay, species TRPA1; type: cell-based
# Outline: as §1
# [11] = tested on: chimera containing S1-S6 domains of chicken TRPA1; experiment: Ca2+ assay, human-chicken chimera; type: cell-based
# Outline: as §1
# NK1 receptor [12] = experiment: NK1 receptor agonist / antagonist assay; type: cell-based; conditions: up to 30 μM
# human TRPM8 = experiment: Ion channel selectivity test; type: cell-based; conditions: 20 μM
# TRPA1 Tyr840 to Phe = experiment: Ca2+ assay, point mutant; type: cell-based, human; conditions: versus wild type
# Outline: as §1
# human TRPC6 = experiment: Ion channel selectivity test; type: cell-based; conditions: 20 μM
# TRPA1 from guinea pig = experiment: Ca2+ assay, species TRPA1; type: cell-based
# Outline: as §1
# NK1 receptor [13] = experiment: CEREP panel binding inhibition; conditions: 10 μM
# TRPA1 channel = experiment: Inside-out single channel / macropatch recordings; type: cell-based, human; conditions: for Erev (reversal potential): 10 μM AITC (n = 4); for Px/PNa (ion selectivity against Na+) / y (single channel conductance): 1 μM GNE551, 10 μM AITC
# Glu864Trp channel = experiment: Single channel recordings, point mutant; type: cell-based, human; conditions: GNE551 1 μM, +80 mV, n = 4; basal Po 0.56 ± 0.05
# chicken TRPA1 = experiment: Ca2+ assay, species TRPA1; type: cell-based; conditions: concentration as high as 50 μM
# Outline: as §1
# hTRPA1 [14] = target: T1, hTRPA1 (Homo sapiens, UniProt O75762); experiment: Whole-cell voltage-clamp recordings of TRPA1-expressing HEK293-F cells; type: cell-based; conditions: for current of second application compared to the first: whole-cell, n = 3
# T1 sequence (O75762 whole entry): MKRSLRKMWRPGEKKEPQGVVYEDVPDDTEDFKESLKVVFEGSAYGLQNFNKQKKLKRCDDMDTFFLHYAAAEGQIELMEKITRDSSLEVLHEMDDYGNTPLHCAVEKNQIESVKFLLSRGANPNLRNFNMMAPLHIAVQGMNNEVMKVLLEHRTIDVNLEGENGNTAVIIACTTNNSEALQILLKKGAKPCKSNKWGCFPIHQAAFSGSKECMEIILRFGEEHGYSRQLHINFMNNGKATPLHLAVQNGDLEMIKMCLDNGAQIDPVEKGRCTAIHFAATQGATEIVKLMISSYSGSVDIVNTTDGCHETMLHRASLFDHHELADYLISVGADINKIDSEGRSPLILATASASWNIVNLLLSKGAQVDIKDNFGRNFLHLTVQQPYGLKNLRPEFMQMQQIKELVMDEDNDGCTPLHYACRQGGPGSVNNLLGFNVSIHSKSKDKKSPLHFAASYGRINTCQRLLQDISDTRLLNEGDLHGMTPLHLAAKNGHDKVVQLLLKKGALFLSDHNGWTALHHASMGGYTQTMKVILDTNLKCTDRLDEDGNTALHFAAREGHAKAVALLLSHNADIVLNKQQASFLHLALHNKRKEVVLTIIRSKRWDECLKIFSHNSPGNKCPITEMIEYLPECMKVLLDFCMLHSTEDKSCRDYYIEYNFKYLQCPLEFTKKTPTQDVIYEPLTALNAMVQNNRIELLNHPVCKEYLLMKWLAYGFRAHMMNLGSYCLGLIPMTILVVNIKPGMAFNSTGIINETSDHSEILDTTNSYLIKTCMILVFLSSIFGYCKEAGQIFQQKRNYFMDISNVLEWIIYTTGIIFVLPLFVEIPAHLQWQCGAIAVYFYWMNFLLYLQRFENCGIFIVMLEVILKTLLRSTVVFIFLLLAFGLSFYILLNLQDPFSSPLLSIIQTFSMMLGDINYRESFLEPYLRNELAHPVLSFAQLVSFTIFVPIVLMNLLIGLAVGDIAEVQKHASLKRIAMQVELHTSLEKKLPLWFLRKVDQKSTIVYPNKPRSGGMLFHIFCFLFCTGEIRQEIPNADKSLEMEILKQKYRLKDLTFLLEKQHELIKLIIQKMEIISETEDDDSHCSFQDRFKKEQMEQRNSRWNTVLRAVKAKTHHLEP
# TRPA1 from dog = experiment: Ca2+ assay, species TRPA1; type: cell-based
# Outline: as §1
# TRPA1 from rhesus monkey = experiment: Ca2+ assay, species TRPA1; type: cell-based
# Outline: as §1
# [15] = tested on: TRPA1 Tyr840 to Trp, His, Leu, or Ala; experiment: Ca2+ assay, point mutants; type: cell-based, human
# Outline: as §1
# Cav1.2 = Cav1.2 assay; type: cell-based; conditions: up to 30 μM
# [16] = tested on: TRPA1 Ser873Val/Thr874Leu; experiment: Ca2+ assay, point mutant; type: cell-based, human
# Outline: as §1
# [17] = tested on: Cav1.2 (L-dihydropyridine site); experiment: CEREP panel binding inhibition
# hTRPA1 [18] = target: T1, hTRPA1; experiment: Ca2+ influx assay, HEK293-F cells expressing human TRPA1; type: cell-based
# [19] = inside-out, +80 mV, 1 μM GNE551 (n = 5), 100 nM WaTx (n = 8)
smiles,measurement,setting,value
Cn1cnc2ncn(Cc3nc(CCc4ccc(Cl)cc4)no3)c(=O)c21 [AMG0902],block of GNE551-induced response,[1]; 30 mg/kg,38%
same,latency to GNE551-induced nocifensive behavior,[1]; increasing oral doses of antagonist,lengthened the latency
same,block of AITC-induced response,[2],86%
same,Tmax (time point of maximal plasma concentration),[3],1 h
"COc1ccc(OC)c(NC(=O)c2nnn(Cc3ccc(Br)cc3F)c2N)c1 [GNE551, 5-amino-1-(4-bromo-2-fluorobenzyl)-N-(2,5-dimethoxyphenyl)-1H-1,2,3-triazole-4-carboxamide]",specificity of activation in DRG neurons,[4],solely activated TRPA1 channels
same,latency to nocifensive response,"[5]; GNE551 10 mM, 25 μl, WT rats",reduced
same,residual response in TRPA1 KO rats,"[5]; GNE551 10 mM, possibly vehicle effect",13%
same,nocifensive behaviors,[5]; first 5 min after injection of GNE551,"virtually no paw flicking, licking, or guarding"
same,nocifensive response,"[5]; intraplantar GNE551 1, 3, and 10 mM, 25 μl, WT rats",dose-dependent manner
same,time to plateau of nocifensive behaviors after injection,"[5]; intraplantar GNE551, 30-min observation",15 to 20 min
same,effect of mutation on sensitivity to GNE551,[6],completely abolished
same,effect of mutation on GNE551 activation,TRPA1 Phe909Ala,not affected
same,effect of mutation on GNE551 activation,[7],nearly abolished
same,activation of mutant channel,Gln940Val TRPA1,failed to activate
same,response of mutant to agonist stimulation,TRPA1 Glu864Trp mutant,almost lost responses
same,effect of mutation on activation,[8],loss of activation
same,glutathione adduct formation,[9],did not form an adduct
same,activation or block of channel,human TRPV1,did not activate or block
same,inhibition of channel,[10],did not inhibit
same,channel activation,TRPA1 from rat,activated
same,response of chimera,[11],lost response
same,agonistic or antagonistic effect on NK1 receptor,NK1 receptor [12],did not translate to significant agonistic or antagonistic effect
same,activation or block of channel,human TRPM8,did not activate or block
same,reduction of potency by mutation,TRPA1 Tyr840 to Phe,six-fold
same,activation or block of channel,human TRPC6,did not activate or block
same,channel activation,TRPA1 from guinea pig,activated
same,binding inhibition,NK1 receptor [13],> 75%
same,Erev (reversal potential),"TRPA1 channel; cation Ca2+, 1 μM GNE551 (n = 5)",−25.6 ± 1.1 mV
same,Px/PNa (ion selectivity against Na+),TRPA1 channel; cation Ca2+,15.7 ± 1.1
same,y (single channel conductance),TRPA1 channel; cation Ca2+,21.6 ± 2.8 pS
same,Erev (reversal potential),"TRPA1 channel; cation Mg2+, 1 μM GNE551 (n = 5)",−13.2± 2.7 mV
same,Px/PNa (ion selectivity against Na+),TRPA1 channel; cation Mg2+,7.2 ± 1.3
same,y (single channel conductance),TRPA1 channel; cation Na+,101.4 ± 6.8 pS
same,opening frequency,TRPA1 channel; [19],4.6 ± 0.6 Hz
same,single channel open probability (Po),TRPA1 channel; [19],0.41 ± 0.07 and 0.41
same,open state dwell time,"TRPA1 channel; inside-out, agonist-activated channels",20.9 milliseconds
same,channel desensitization,"TRPA1 channel; nominally Ca2+-free solutions, AITC 10 μM, GNE551 1 μM",did not result in desensitization
same,open probability (Po),Glu864Trp channel,0.80 ± 0.08
same,channel activation,chicken TRPA1,no effect
same,pEC50,hTRPA1 [14],6.85
same,current of second application compared to the first,hTRPA1 [14]; +80 mV,93.5 ± 0.5%
same,current of second application compared to the first,hTRPA1 [14]; −80 mV,89.0 ± 6.3%
same,channel activation,TRPA1 from dog,activated
same,channel activation,TRPA1 from rhesus monkey,activated
same,effect of mutation on sensitivity to GNE551,[15],completely abolished
same,inhibition of Cav1.2,Cav1.2,did not translate to
same,effect of mutation on GNE551 activation,[16],not affected
same,inhibition at 10 µM,[17],> 75%
same,pEC50,hTRPA1 [18],6.60
same,efficacy compared to AITC,"hTRPA1 [18]; Ca2+ influx, human TRPA1",equally efficacious
